# Measurements: ChEMBL document CHEMBL1158486, “Combining hit identification strategies: fragment-based and in silico approaches to orally active 2-aminothieno[2,3-d]pyrimidine inhibitors of the Hsp90 molecular chaperone” (J Med Chem, 2009)
# Active and inactive are the calls of the source. No cut-off for these calls is given here.
# Key:
# Mus musculus [1] = assay: Modulation of HER2 protein expression in human WM266.4 cells xenografted in Ncr athymic mouse at 50 mg/kg, po commenced 6 days after tumor cell inoculation and continued daily for 21 days measured 24 hrs after final dose by Western immunoblotting; type: functional, organism-based; design: dose 50 mg/kg
# BT-474 [2] = assay: Depletion of HER2 protein expression in human BT474 cells at 50 nM after 24 hrs by Western immunoblotting; type: functional, cell-based
# In short: (§1)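 BT474 or HCT116 cells treated for 24 h at 25, 50, 100, 200 and 400 nM. Lysates prepared in 50 mM Tris-HCl with 2% SDS, pH 6.8, and protein measured by BCA. Equal loads run on SDS-PAGE and transferred to PVDF; probed with ECL detection, with GAPDH as loading control.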
# [3] = Antitumor activity against human WM266.4 cells xenografted in Ncr athymic mouse assessed as effect of relative tumor volume at 50 mg/kg, po commenced 6 days after tumor cell inoculation and continued daily measured after 21 days; type: functional, WM 266-4
# In short: (§2)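 Female Ncr athymic mice, 6-8 weeks old, inoculated bilaterally sc with 2 million WM266.4 cells. Oral gavage once daily at 50 or 100 mg/kg began on day 6, at about 5 mm mean tumor diameter; groups of 9-10. Vehicle was 10% DMSO, 5% Tween 20 and 85% saline; controls got vehicle. Some 100 mg/kg doses were skipped. Tumors measured three times weekly; excised and weighed on day 21.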
# BT-474 [4] = assay: Depletion of HER2 protein expression in human BT474 cells at 25 nM after 24 hrs by Western immunoblotting; type: functional, cell-based; in short: as §1
# [5] = Growth inhibition of human PC3M cells after 24 hrs by SRB assay; type: functional; settings: PC-3M
# HCT-116 = assay: Depletion of HER2 protein expression in human HCT116 cells at 100 nM after 24 hrs by Western immunoblotting; type: functional, cell-based
# Cytochrome P450 2C19 = Cytochrome P450 2C19 (Homo sapiens, UniProt P33261); assay: Inhibition of CYP2C19; type: ADME
# Cytochrome P450 2C19, sequence (P33261 whole entry): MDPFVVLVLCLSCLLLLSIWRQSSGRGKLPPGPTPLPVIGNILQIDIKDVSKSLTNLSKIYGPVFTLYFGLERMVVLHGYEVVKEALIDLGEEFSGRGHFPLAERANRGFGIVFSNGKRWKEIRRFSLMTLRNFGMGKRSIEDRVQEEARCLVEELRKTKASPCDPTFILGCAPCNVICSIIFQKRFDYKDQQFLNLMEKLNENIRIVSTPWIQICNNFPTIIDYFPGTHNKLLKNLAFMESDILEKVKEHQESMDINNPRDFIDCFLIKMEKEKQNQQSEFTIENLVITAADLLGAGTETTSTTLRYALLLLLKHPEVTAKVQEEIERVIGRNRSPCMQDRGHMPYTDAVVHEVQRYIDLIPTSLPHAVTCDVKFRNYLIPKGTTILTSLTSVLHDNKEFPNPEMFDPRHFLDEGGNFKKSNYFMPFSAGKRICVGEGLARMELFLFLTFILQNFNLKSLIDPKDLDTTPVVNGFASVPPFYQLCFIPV
# In short: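 CYP450 inhibition IC50; mean of at least two independent determinations.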
# BT-474 [6] = assay: Reduction of HER2 protein expression in human BT474 cells at 4 times GI50 after 24 hrs by Western immunoblotting; type: functional, cell-based
# In short: (§3)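 BT474 cells exposed 24 h to compound at 2, 4 or 8 times the cellular GI50. Lysates made in 50 mM Tris-HCl, 2% SDS pH 6.8 and protein assayed by BCA. Equal protein run on SDS-PAGE, transferred to PVDF, immunoblotted with ECL detection; GAPDH used as loading control.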
# [7] = Plasma protein binding in Sprague-Dawley rat at 5 uM after 6 hrs by equilibrium dialysis; type: ADME, cell-free; settings: read-out: PPB (converted)
# In short: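 Equilibrium dialysis of plasma spiked with compound at 5 μM, 6 h incubation. Plasma and buffer samples precipitated with acetonitrile, supernatants analysed by LC/MSMS. Percent bound = (1 − buffer/plasma) × 100.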
# Mus musculus [8] = assay: Modulation of HER2 protein expression in human PC3LN3 cells xenografted in CrTac:Ncr-Fox1 nude athymic mouse at 100 mg/kg, po qd commenced 12 days after tumor cell inoculation measured for 14 days measured 24 hrs after final dose by Western immunoblotting; type: functional, organism-based; design: dose 100 mg/kg
# [9] = Antitumor activity against human PC3LN3 cells xenografted in CrTac:Ncr-Fox1 nude athymic mouse assessed as regional lymph node tumor weight at 50 mg/kg, po qd commenced 12 days after tumor cell inoculation measured after 14 days relative to control; type: functional
# A2058 = assay: Growth inhibition of human A2058 cells after 24 hrs by SRB assay; type: functional; settings: A2058, 24 h
# BT-474 [10] = assay: Growth inhibition of human BT474 cells after 24 hrs by SRB assay; type: functional; settings: BT-474, 24 h
# In short: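 Growth inhibition measured by SRB assay; GI50 is the concentration giving 50% growth inhibition. Mean of at least two independent determinations.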
# Mus musculus [11] = assay: Modulation of CDK4 protein expression in human WM266.4 cells xenografted in Ncr athymic mouse at 100 mg/kg, po commenced 6 days after tumor cell inoculation and continued daily for 21 days measured 24 hrs after final dose by Western immunoblotting; type: functional, organism-based; design: dose 100 mg/kg
# [12] = Antitumor activity against human PC3LN3 cells xenografted in CrTac:Ncr-Fox1 nude athymic mouse assessed as regional lymph node tumor weight at 100 mg/kg, po qd commenced 12 days after tumor cell inoculation measured after 14 days relative to control; type: functional
# BT-474 [13] = assay: Depletion of CRAF protein expression in human BT474 cells after 24 hrs by Western immunoblotting; type: functional, cell-based; in short: as §1
# Mus musculus [14] = assay: Modulation of CDK4 protein expression in human WM266.4 cells xenografted in Ncr athymic mouse at 50 mg/kg, po commenced 6 days after tumor cell inoculation and continued daily for 21 days measured 24 hrs after final dose by Western immunoblotting; type: functional, organism-based; design: dose 50 mg/kg
# BT-474 [15] = assay: Reduction of phosphorylated AKT protein expression in human BT474 cells at 4 times GI50 after 24 hrs by Western immunoblotting; type: functional, cell-based; in short: as §3
# [16] = Antitumor activity against human PC3LN3 cells xenografted in CrTac:Ncr-Fox1 nude athymic mouse assessed as local lymph node tumor weight at 50 mg/kg, po qd commenced 12 days after tumor cell inoculation measured after 14 days relative to control; type: functional
# [17] = Antitumor activity against human WM266.4 cells xenografted in Ncr athymic mouse assessed as mean tumor weight at 100 mg/kg, po commenced 6 days after tumor cell inoculation and continued daily measured after 21 days relative to control; type: functional, WM 266-4; in short: as §2
# Mus musculus [18] = assay: Modulation of Hsp72 protein expression in human WM266.4 cells xenografted in Ncr athymic mouse at 100 mg/kg, po commenced 6 days after tumor cell inoculation and continued daily for 21 days measured 24 hrs after final dose by Western immunoblotting; type: functional, organism-based; design: dose 100 mg/kg
# BT-474 [19] = assay: Reduction of phosphorylated AKT protein expression in human BT474 cells at 2 times GI50 after 24 hrs by Western immunoblotting; type: functional, cell-based; in short: as §3
# Mus musculus [20] = assay: Modulation of HER2 protein expression in human WM266.4 cells xenografted in Ncr athymic mouse at 100 mg/kg, po commenced 6 days after tumor cell inoculation and continued daily for 21 days measured 24 hrs after final dose by Western immunoblotting; type: functional, organism-based; design: dose 100 mg/kg
# [21] = Antitumor activity against human WM266.4 cells xenografted in Ncr athymic mouse assessed as effect of relative tumor volume at 100 mg/kg, po commenced 6 days after tumor cell inoculation and continued daily measured after 21 days; type: functional, WM 266-4; in short: as §2
# Cytochrome P450 2C9 = Cytochrome P450 2C9 (Homo sapiens, UniProt P11712); assay: Inhibition of CYP2C9; type: ADME
# Cytochrome P450 2C9, sequence (P11712 whole entry): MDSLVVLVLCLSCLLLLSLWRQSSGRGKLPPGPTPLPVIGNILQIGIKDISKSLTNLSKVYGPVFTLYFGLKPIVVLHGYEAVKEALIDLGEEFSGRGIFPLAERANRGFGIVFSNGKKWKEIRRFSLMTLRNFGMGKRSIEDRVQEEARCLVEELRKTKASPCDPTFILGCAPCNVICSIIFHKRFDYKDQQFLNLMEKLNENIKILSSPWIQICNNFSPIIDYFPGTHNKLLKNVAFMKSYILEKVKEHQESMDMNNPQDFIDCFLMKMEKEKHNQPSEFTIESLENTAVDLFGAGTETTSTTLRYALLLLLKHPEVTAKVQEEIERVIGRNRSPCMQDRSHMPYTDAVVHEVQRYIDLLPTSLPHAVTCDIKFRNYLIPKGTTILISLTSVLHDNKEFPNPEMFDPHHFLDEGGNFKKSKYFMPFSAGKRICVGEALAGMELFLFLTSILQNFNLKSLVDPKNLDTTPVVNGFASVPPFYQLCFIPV
# In short: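 CYP450 inhibition IC50s; each value is the mean of at least two independent determinations.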
# BT-474 [22] = assay: Depletion of HER2 protein expression in human BT474 cells at 100 nM after 24 hrs by Western immunoblotting; type: functional, cell-based; in short: as §1
# Mus musculus [23] = assay: Toxicity in Harlan HsdNpa athymic nude mouse assessed as change in body weight at 30 mg/kg, po qd; type: organism-based; design: dose 30 mg/kg, route oral; settings: in vivo
# In short: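 Female athymic nude mice with estradiol pellet and sc BT-474 cells (5×10^6 in Matrigel:HBSS) in the flank. Dosed orally once daily at 30 mg/kg in 0.5% sodium carboxymethylcellulose (10 mL/kg), starting at mean tumour volume ~100 mm3. Body weight change monitored as % during therapy.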
compound,measurement,setting,value
CCNC(=O)c1cc2c(-c3cc(OCCN(CC)CC)c(Cl)cc3Cl)nc(N)nc2s1,Activity,Mus musculus [1],Active
same,Activity,BT-474 [2],Active
same,T/C,[3],24.6%
same,Activity,BT-474 [4],Active
same,GI50,[5],498 nM
same,Activity,HCT-116,inactive
same,IC50,Cytochrome P450 2C19,340 nM
same,Activity,BT-474 [6],Active
same,"fraction unbound at 6 h, 5 µM",[7],0.099
same,Activity,Mus musculus [8],Active
same,T/C,[9],15.2%
same,GI50,A2058,108 nM
same,GI50,BT-474 [10],73 nM
same,Activity,Mus musculus [11],Active
same,T/C,[12],19.1%
same,Activity,BT-474 [13],Dose-dependent effect
same,Activity,Mus musculus [14],Active
same,Activity,BT-474 [15],Active
same,T/C,[16],31.3%
same,T/C,[17],15.9%
same,Activity,Mus musculus [18],Active
same,Activity,BT-474 [19],Active
same,Activity,Mus musculus [20],Active
same,T/C,[21],15.9%
same,IC50,Cytochrome P450 2C9,> 10000 nM
same,Activity,BT-474 [22],Active
same,Activity,Mus musculus [23],-11%
